In paper PMC5884014 (Neoplasia (New York, N.Y.), 2017):

Experiments:
[1] = tested on: HexA-rev and HexB-rev fragments; assay: Guanine-N7 alkylation, Maxam-Gilbert method; type: binding; settings: 3'-end-labeled DNA, 37°C, 2 h, pH 7.4
In short: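 Sixty-four symmetrical hexanucleotide fragments (HexA-rev, HexB-rev) were 3′-end-labelled, gel-purified on polyacrylamide, and reacted with the test compound. Guanine-N7 alkylation sites were mapped by the Maxam-Gilbert method. A weighted consensus sequence logo was generated with Seq2Logo 3.4.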

LS174T = assay: Cytotoxicity assay; type: cell-based, human; settings: 72 h
HT-29 = assay: Cytotoxicity assay; type: cell-based, human
RKO = assay: Cytotoxicity assay; type: cell-based, human; settings: 72 h
RKO-E6 = assay: Cytotoxicity assay; type: cell-based, human; settings: RKO-E6 (p53-KO), 72 h
FHC = assay: Cytotoxicity assay; type: cell-based, human; settings: 72 h
SW620 = assay: Cytotoxicity assay; type: cell-based, human
LoVo = assay: Cytotoxicity assay; type: cell-based, human; settings: 72 h
H3347 = assay: Cytotoxicity assay; type: cell-based, human; settings: H3347, 72 h
Colo205 = assay: Cytotoxicity assay; type: cell-based, human
HCT116 = assay: Cytotoxicity assay; type: cell-based, human
DLD-1 = assay: Cytotoxicity assay; type: cell-based, human
Caco-2 = assay: Cytotoxicity assay; type: cell-based; settings: Homo sapiens, Caco-2, 72 h
[2] = Toxicology examination: serum biochemistry; type: in vivo; settings: ICR mice, 5-FU 50 mg/kg i.p., SL-1 30, oxaliplatin 7.5, cisplatin 7.5 mg/kg i.v.
[3] = FHC normal fetal colonic epithelial cells

For `CN(C)CCNC(=O)c1cccc(NC(=O)Nc2ccc(N(CCCl)CCCl)cc2)c1.Cl` [BO-1055], the “consensus sequence / binding pattern of guanine-N7 alkylation” value [1] was “no distinct binding sequence”.
Work on `N.N.[Cl][Pt][Cl]` [Cisplatin, cisplatin] yielded an IC50 (LS174T; LS174T (p53-WT)) of 8.48 ± 2.74 µM, an IC50 (HT-29; HT-29 (p53-MT), 72 h) of 5.99 ± 1.22 µM and an IC50 (RKO; RKO (p53-WT)) of 26.3 ± 3.28 µM. For the same compound, the IC50 (RKO-E6) was 24.8 ± 7.71 µM, the IC50 (FHC; [3]) was 21 ± 2.03 µM and the IC50 (SW620; SW620 (p53-MT), 72 h) was 0.91 ± 0.27 µM. The IC50 (LoVo; LoVo (p53-WT)) was 6.38 ± 2.18 µM, the IC50 (H3347) was 12.2 ± 0.64 µM and the IC50 (Colo205; Colo205 (p53-WT), 72 h) was 11.1 ± 1.27 µM. It also gave an IC50 (HCT116; HCT116 (p53-WT), 72 h) of 3.42 ± 0.36 µM and an IC50 (DLD-1; DLD-1 (p53-MT), 72 h) of 29.6 ± 6.42 µM.
Work on `CCc1c2c(nc3ccc(OC(=O)N4CCC(N5CCCCC5)CC4)cc13)-c1cc3c(c(=O)n1C2)COC(=O)[C@]3(O)CC` [Irinotecan, irinotecan] yielded an IC50 (LS174T; Homo sapiens, LS174T) of 1.36 ± 0.33 µM, an IC50 (Caco-2) of 21.3 ± 7.34 µM and an IC50 (HT-29; Homo sapiens, HT-29, 72 h) of 4.19 ± 0.29 µM. The IC50 (RKO; Homo sapiens, RKO) was 2.63 ± 1.05 µM, the IC50 (FHC; Homo sapiens, FHC) was > 100 µM and the IC50 (SW620; Homo sapiens, SW-620, 72 h) was 0.32 ± 0.1 µM. The IC50 (LoVo; Homo sapiens, LoVo) was 9.69 ± 1.68 µM, the IC50 (H3347; Homo sapiens) was 2.93 ± 0.68 µM and the IC50 (Colo205; Homo sapiens, COLO 205, 72 h) was 2.49 ± 0.48 µM. The IC50 (HCT116; Homo sapiens, HCT-116, 72 h) was 1.38 ± 0.49 µM and the IC50 (DLD-1; Homo sapiens, DLD-1, 72 h) was 1.72 ± 0.35 µM.
In the case of `O=C1[O][Pt]2([NH][C@@H]3CCCC[C@H]3[NH]2)[O]C1=O` [Oxaliplatin, oxaliplatin], the IC50 (LS174T; LS174T (p53-WT)) is reported as > 50 µM, the IC50 (HT-29; HT-29 (p53-MT), 72 h) is reported as 1.92 ± 0.81 µM and the IC50 (RKO; RKO (p53-WT)) is reported as 0.62 ± 0.02 µM. For the same compound, the IC50 (RKO-E6) was 10.3 ± 3.39 µM, the IC50 (FHC; [3]) was 19.7 ± 2.21 µM and the IC50 (SW620; SW620 (p53-MT), 72 h) was 7.62 ± 3.12 µM. The IC50 (LoVo; LoVo (p53-WT)) was 1.65 ± 0.21 µM, the IC50 (H3347) was 2.55 ± 0.73 µM and the ALP ([2]; 2 days) was 498.33 ± 63.91 U/l. For the same compound, the ALT ([2]; 2 days) was 28.00 ± 1.73 U/l, the AST ([2]; 2 days) was 76.67 ± 16.47 U/l and the BUN ([2]; 2 days) was 20.27 ± 3.32 mg/dL. For the same compound, the CRE ([2]; 2 days) was 0.27 ± 0.06 mg/dL, the GLU ([2]; 2 days) was 153.67 ± 88.22 mg/dL and the ALP ([2]; 14 days) was 245.5 ± 35.07 U/l. It also gave a BUN ([2]; 14 days) of 21.35 ± 5.07 mg/dL, a CRE ([2]; 14 days) of 0.13 ± 0.05 mg/dL and a GLU ([2]; 14 days) of 268.25 ± 61.43 mg/dL. The GOT/AST ([2]; 14 days) was 47.25 ± 7.13 U/l, the GPT/ALT ([2]; 14 days) was 29.50 ± 5.74 U/l and the IC50 (Colo205; Colo205 (p53-WT), 72 h) was 2.26 ± 0.78 µM. It also gave an IC50 (HCT116; HCT116 (p53-WT), 72 h) of 1.78 ± 0.11 µM and an IC50 (DLD-1; DLD-1 (p53-MT), 72 h) of 1.62 ± 0.06 µM.
